≈ marks a conversion by molar mass, not a printed value. Calls of active or inactive are those of the source. The calls are words filed in the database; no cut-off is given here.
Key:
Staphylococcus aureus = assay: Antibacterial activity against Staphylococcus aureus; type: functional
hERG (KCNH2) = hERG (KCNH2) (Homo sapiens, UniProt Q12809); assay: Displacement of [3H]astemizole from human hERG transfected in HEK293 cells at 10 uM after 1 hr by scintillation counter; type: cell-based; details: HEK293 cells transfected with human hERG, probe [3H]astemizole
Outline: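 Membranes came from hERG-transfected HEK293 cells (grown at 37 °C, 5% CO₂), homogenised and spun at 200,000 g. About 200,000 cells per tube were incubated 1 h at 30 °C with 0.5 nM [³H]astemizole and compound at 10 µM in HEPES pH 7.4 buffer. Non-specific binding was set with 10 µM unlabelled astemizole. Samples were filtered (GF/B) and counted by scintillation. Triplicates, n = 3.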

Nucleic Acid [1] = assay: Binding affinity to 5'GCGATATATGCG3' DNA sequence assessed as change in melting temperature by thermal denaturation assay; type: nucleic-acid assay
Outline: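 Oligonucleotide and its complement at 6×10^-6 M, mixed with MGB at the chosen ratio, in 10 mM PBS pH 7.4 with 50 mM NaCl. Heated 10→80 °C and cooled 80→10 °C at 0.5 °C/min. Absorbance was read at 260 nm, and Tm was taken from the derivative maxima.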

Nucleic Acid [2] = assay: Binding affinity to HexA DNA at <10 uM after 30 mins by DNase 1 footprinting assay; type: nucleic-acid assay
Outline: (§1)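 DNase I footprinting used 3'-end radiolabelled DNA (<10 nM) in 10 mM Tris-HCl pH 7.5 with 0.1 mM EDTA. It was incubated with ligand for at least 30 min at room temperature, then digested 1 min with about 0.01 units/mL DNase I (with NaCl, MgCl₂, MnCl₂). Fragments were resolved on 8% denaturing polyacrylamide/8 M urea gels and read by phosphorimaging.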

Nucleic Acid [3] = assay: Binding affinity to HexRev DNA at <10 uM after 30 mins by DNase 1 footprinting assay; type: nucleic-acid assay; outline: as §1
Nucleic Acid [4] = assay: Binding affinity to HexB DNA at <10 uM after 30 mins by DNase 1 footprinting assay; type: nucleic-acid assay

Chain of hERG (KCNH2) (Q12809 whole entry): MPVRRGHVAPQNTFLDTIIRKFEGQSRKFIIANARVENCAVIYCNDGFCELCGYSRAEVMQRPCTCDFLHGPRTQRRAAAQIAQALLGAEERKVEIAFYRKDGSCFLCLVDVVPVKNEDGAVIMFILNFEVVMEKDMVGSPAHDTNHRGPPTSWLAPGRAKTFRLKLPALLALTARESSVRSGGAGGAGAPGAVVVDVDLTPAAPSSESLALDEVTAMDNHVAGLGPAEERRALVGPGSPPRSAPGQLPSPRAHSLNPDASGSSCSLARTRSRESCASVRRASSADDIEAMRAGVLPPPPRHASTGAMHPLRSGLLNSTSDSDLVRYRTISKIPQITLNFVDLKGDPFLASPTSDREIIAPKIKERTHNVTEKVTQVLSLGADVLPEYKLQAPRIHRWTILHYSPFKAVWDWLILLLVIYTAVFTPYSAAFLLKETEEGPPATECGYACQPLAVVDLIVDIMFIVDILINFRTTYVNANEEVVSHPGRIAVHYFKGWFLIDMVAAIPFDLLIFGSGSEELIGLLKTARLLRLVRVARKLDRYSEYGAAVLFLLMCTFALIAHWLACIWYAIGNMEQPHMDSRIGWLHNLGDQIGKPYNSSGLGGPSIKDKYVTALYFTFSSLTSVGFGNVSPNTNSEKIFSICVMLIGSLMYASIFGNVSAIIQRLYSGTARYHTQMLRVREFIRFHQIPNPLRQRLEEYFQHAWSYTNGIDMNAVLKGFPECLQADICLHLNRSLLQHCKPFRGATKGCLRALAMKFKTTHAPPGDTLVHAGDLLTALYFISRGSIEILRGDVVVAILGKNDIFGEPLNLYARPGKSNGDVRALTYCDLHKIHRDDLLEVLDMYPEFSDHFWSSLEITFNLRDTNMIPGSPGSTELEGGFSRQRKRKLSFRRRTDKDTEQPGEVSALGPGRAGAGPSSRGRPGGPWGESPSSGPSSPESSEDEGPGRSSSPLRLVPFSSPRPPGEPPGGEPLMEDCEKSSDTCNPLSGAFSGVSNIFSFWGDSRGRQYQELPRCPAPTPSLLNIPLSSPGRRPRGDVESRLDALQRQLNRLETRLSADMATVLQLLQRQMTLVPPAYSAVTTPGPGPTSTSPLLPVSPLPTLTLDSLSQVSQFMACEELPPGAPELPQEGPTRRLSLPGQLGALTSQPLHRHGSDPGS

MIC (Staphylococcus aureus)	SMILES	inhibition at 1 h, 10 µM (hERG (KCNH2))	also measured
inactive	Cn1cc(NC(=O)c2cc(NC(=O)c3ccc(/C=C/c4cnc5ccccc5c4)cc3)cn2C)cc1C(=O)NCCN	55%	–
31 µM (≈ 19.9 µg/mL)	CN/C(=C\[N+](=O)[O-])NCCNC(=O)c1cc(NC(=O)c2cc(NC(=O)c3ccc(/C=C/c4ccc(OC)cc4)nc3)cn2C)cn1C	–	–
inactive	COc1cccc(/C=C/c2ccc(C(=O)Nc3cc(C(=O)Nc4cc(C(=O)NCCNC(=O)OC(C)(C)C)n(C)c4)n(C)c3)cc2)c1	36%	–
inactive	COc1ccc(/C=C/c2ccc(C(=O)Nc3cc(C(=O)Nc4cc(C(=O)NCCNC(=N)N)n(C)c4)n(C)c3)cn2)cc1	–	–
inactive	COc1ccc(/C=C/c2ccc(C(=O)Nc3cc(C(=O)Nc4cc(C(=O)NCCO)n(C)c4)n(C)c3)cn2)cc1	–	–
7.8 µM (≈ 4.71 µg/mL)	Cn1cc(NC(=O)c2cc(NC(=O)c3ccc(/C=C/c4cnc5ccccc5c4)cc3)cn2C)cc1C(=O)NCCNC(=N)N	–	ΔTm (Nucleic Acid [1]): 29 °C; Activity (Nucleic Acid [2]): Active; Activity (Nucleic Acid [3]): Active; Activity (Nucleic Acid [4]): Active
inactive	CN/C(=C\[N+](=O)[O-])NCCNC(=O)c1cc(NC(=O)c2cc(NC(=O)c3ccc(/C=C/c4cccc(OC)c4)cc3)cn2C)cn1C	–	–
inactive	CN/C(=N\C#N)NCCNC(=O)c1cc(NC(=O)c2cc(NC(=O)c3ccc(/C=C/c4cnc5ccccc5c4)cc3)cn2C)cn1C	54%	–
25 µM (≈ 14.6 µg/mL)	COc1cccc(/C=C/c2ccc(C(=O)Nc3cc(C(=O)Nc4cc(C(=O)NCCNC(=N)N)n(C)c4)n(C)c3)cc2)c1	69%	–
inactive	CN/C(=N\C#N)NCCNC(=O)c1cc(NC(=O)c2cc(NC(=O)c3ccc(/C=C/c4cccc(OC)c4)cc3)cn2C)cn1C	58%	–
2.5 µM (≈ 1.65 µg/mL)	CN/C(=C\[N+](=O)[O-])NCCNC(=O)c1cc(NC(=O)c2cc(NC(=O)c3ccc(/C=C/c4cnc5ccccc5c4)cc3)cn2C)cn1C	51%	ΔTm (Nucleic Acid [1]): 16 °C; Activity (Nucleic Acid [2]): Active; Activity (Nucleic Acid [3]): Active; Activity (Nucleic Acid [4]): Active
inactive	COc1cccc(/C=C/c2ccc(C(=O)Nc3cc(C(=O)Nc4cc(C(=O)NCCOC(C)=O)n(C)c4)n(C)c3)cc2)c1	–	–
inactive	COc1cccc(/C=C/c2ccc(C(=O)Nc3cc(C(=O)Nc4cc(C(=O)NCCO)n(C)c4)n(C)c3)cc2)c1	32%	–
12.5 µM (≈ 8.22 µg/mL)	Cn1cc(NC(=O)c2cc(NC(=O)c3ccc(/C=C/c4cnc5ccccc5c4)cc3)cn2C)cc1C(=O)NCCNC(=O)C(F)(F)F	24%	–
25 µM (≈ 15.1 µg/mL)	CN(C)CCCNC(=O)c1cc(NC(=O)c2cc(NC(=O)c3ccc(/C=C/c4cnc5ccccc5c4)cc3)cn2C)cn1C	60%	–
inactive	COc1ccc(/C=C/c2ccc(C(=O)Nc3cc(C(=O)Nc4cc(C(=O)NCCOC(C)=O)n(C)c4)n(C)c3)cn2)cc1	–	–
0.12 µM (≈ 0.0758 µg/mL)	Cn1cc(NC(=O)c2cc(NC(=O)c3ccc(/C=C/c4cnc5ccccc5c4)cc3)cn2C)cc1C(=O)NCCN1CCOCC1 [MGB-BP-3]	65%	–
2 µM (≈ 1.22 µg/mL)	COc1cccc(/C=C/c2ccc(C(=O)Nc3cc(C(=O)Nc4cc(C(=O)NCCN5CCOCC5)n(C)c4)n(C)c3)cc2)c1	65%	–
6.25 µM (≈ 3.82 µg/mL)	COc1ccc(/C=C/c2ccc(C(=O)Nc3cc(C(=O)Nc4cc(C(=O)NCCN5CCOCC5)n(C)c4)n(C)c3)cn2)cc1	58%	–
